Results: ChEMBL document CHEMBL1157379, “Transcriptional response of Candida parapsilosis following exposure to farnesol” (2007)
Active and inactive are the calls of the source. No cut-off for these calls is given here.

Key:
Candida parapsilosis [1] = assay: Increase in CGD gene ortholog accession number orf19.5847 expression in Candida parapsilosis CLIB214 at 50 uM after 2 hrs by microarray based transcriptional profiling relative to control; type: functional
Method in brief: (§1)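 Strain CLIB214 grown overnight in YPD at 30°C, diluted to A600 0.2 in fresh YPD at 30°C. After 4 h (A600 0.8), farnesol (40 mM methanol stock) added to 50 μM final, or an equal methanol volume as control; cells harvested 2 h later. RNA was accepted only with a 28S/18S ratio of 1.6–2.2. Cy3/Cy5-dCTP-labelled cDNA was made from 25 μg total RNA. Hybridisation was to duplicate-spotted 68-mer oligo arrays (3,849 genes) at 42°C for about 16 h. Six individual comparisons.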

Candida parapsilosis [2] = assay: Increase in GenBank accession number NP_943633.1 expression in Candida parapsilosis CLIB214 at 50 uM after 2 hrs by microarray based transcriptional profiling relative to control; type: functional
Method in brief: (§2)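 Strain grown overnight in YPD at 30°C, diluted to A600 0.2 in YPD at 30°C; farnesol (40 mM methanol stock) added at 4 h (A600 0.8), final 50 μM; methanol-only control. Cells collected 2 h later for RNA. Labelled cDNA from 25 μg total RNA (Cy3/Cy5-dCTP) hybridized to 68-mer oligo arrays at 42°C ~16 h; six individual comparisons analysed statistically.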

Candida parapsilosis [3] = assay: Increase in ADH7 gene expression in Candida parapsilosis CLIB214 by RT-PCR; type: functional, organism-based
Method in brief: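 RNA came from YPD cultures at 30°C given farnesol or methanol at 4 h (A600 0.8), harvested after 2 h. RT-PCR: 95°C hot start for 1.5 min, then 26 cycles (95°C 40 s, 55°C 2 min, 72°C 3 min), then a 5-min final extension at 72°C. Each gene's signal normalised to ACT1.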

Candida parapsilosis [4] = assay: Reduction in GCN3 gene expression in Candida parapsilosis CLIB214 by RT-PCR; type: functional
Method in brief: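 Cultures in YPD at 30°C, diluted to A600 0.2; 50 μM farnesol (final) or methanol added at 4 h, RNA harvested 2 h later. RT-PCR: 95°C hot start 1 min 30 s, then 26 cycles (95°C 40 s, 55°C 2 min, 72°C 3 min), final 72°C 5 min; each gene signal normalized to ACT1.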

Candida parapsilosis [5] = assay: Decrease in PGA55 gene expression in Candida parapsilosis CLIB214 at 50 uM after 2 hrs by microarray based transcriptional profiling relative to control; type: functional; method in brief: as §1
Candida parapsilosis [6] = assay: Increase in ALS2 gene expression in Candida parapsilosis CLIB214 at 50 uM after 2 hrs by microarray based transcriptional profiling relative to control; type: functional; method in brief: as §1
Candida parapsilosis [7] = assay: Increase in CGD gene ortholog accession number orf19.966 expression in Candida parapsilosis CLIB214 at 50 uM after 2 hrs by microarray based transcriptional profiling relative to control; type: functional; method in brief: as §2

Compound: CC(C)=CCC/C(C)=C/CC/C(C)=C/CO [FARNESOL]
- fold change (FC) (Candida parapsilosis [1]): 1.89
- fold change (FC) (Candida parapsilosis [2]): 2.81
- Activity (Candida parapsilosis [3]): Active
- fold change (FC) (Candida parapsilosis [4]): 1.54
- fold change (FC) (Candida parapsilosis [5]): 1.76
- fold change (FC) (Candida parapsilosis [6]): 1.61
- fold change (FC) (Candida parapsilosis [7]): 1.6
